Activity and inhibition data for 15 compounds are collected here from ChEMBL document CHEMBL1811866, “Design, synthesis, and biological evaluation of abiotic, non-lactone modulators of LuxR-type quorum sensing” (Bioorg Med Chem, 2011).

The term inhibition denotes the relative decrease from the control value, in per cent.

Common to all, as to format: functional
Test [1] concerns Escherichia coli DH5[alpha]. Briefly: Agonist activity at Escherichia coli DH5alpha (pJN105L + pSC11) LasR assessed as activation of quorum sensing at 10 uM relative to N-(3-oxo)-dodecanoyl HL.
Test [2] relates to Escherichia coli DH5[alpha]. Briefly: Antagonist activity at Escherichia coli DH5alpha (pJN105L + pSC11) LasR assessed as inhibition of N-(3-oxo)-dodecanoyl HL-induced quorum sensing activation at 10 uM relative to untreated control.
Test [3] has as its target T1, Transcriptional activator protein LasR (Pseudomonas aeruginosa (strain ATCC 15692 / PAO1 / 1C / PRS 101 / LMG12228)) (UniProt P25084).
T1 sequence (whole entry): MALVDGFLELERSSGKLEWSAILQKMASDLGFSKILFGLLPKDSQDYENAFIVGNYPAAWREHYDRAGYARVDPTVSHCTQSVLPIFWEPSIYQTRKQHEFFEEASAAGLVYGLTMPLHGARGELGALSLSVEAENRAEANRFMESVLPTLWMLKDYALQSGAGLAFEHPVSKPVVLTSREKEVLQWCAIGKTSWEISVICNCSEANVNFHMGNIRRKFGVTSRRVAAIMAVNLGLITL
Briefly: Agonist activity at Pseudomonas aeruginosa PAO1 MW1 (pUM15) LasR assessed as activation of quorum sensing at 10 uM relative to N-(3-oxo)-dodecanoyl HL. Summed up: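 P. aeruginosa PAO1 MW1 grown overnight at 30 °C in LB/MOPS pH 7 with carbenicillin (300 µg/mL). Subcultured 1:10 at 37 °C to OD 0.25–0.30 and plated with compound only, no native ligand. Incubated with shaking at 37 °C for 8 h. OD and fluorescence then read.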

Test [4] deals with T2, Transcriptional activator protein LuxR (Aliivibrio fischeri) (UniProt P12746).
T2 sequence (whole entry): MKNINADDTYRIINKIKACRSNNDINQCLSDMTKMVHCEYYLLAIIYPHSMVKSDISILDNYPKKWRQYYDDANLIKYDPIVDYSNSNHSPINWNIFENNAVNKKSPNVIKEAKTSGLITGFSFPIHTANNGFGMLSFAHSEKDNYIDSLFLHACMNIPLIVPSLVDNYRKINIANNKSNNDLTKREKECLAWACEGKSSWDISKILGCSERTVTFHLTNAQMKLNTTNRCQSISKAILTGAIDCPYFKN
Briefly: Antagonist activity at Vibrio fischeri ESI 114 (delta-LuxI) LuxR assessed as inhibition of OHHL-induced quorum sensing activation at 10 uM relative to untreated control. Summed up:
(§1)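 LuxR reporter in V. fischeri ESI 114 (Δ-LuxI), compounds screened at 10 μM in triplicate. For inhibition, cells challenged with 2 μM OHHL. Agonism normalized to native ligand at 100 μM. Negative controls with no ligand subtracted as background.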

Test [5] addresses T2, Transcriptional activator protein LuxR (Aliivibrio fischeri). Briefly: Agonist activity at Vibrio fischeri ESI 114 (delta-LuxI) LuxR assessed as activation of quorum sensing at 10 uM relative to OHHL. Summed up:
as §1

Test [6] deals with T1, Transcriptional activator protein LasR (Pseudomonas aeruginosa (strain ATCC 15692 / PAO1 / 1C / PRS 101 / LMG12228)). Briefly: Antagonist activity at Pseudomonas aeruginosa PAO1 MW1 (pUM15) LasR assessed as inhibition of N-(3-oxo)-dodecanoyl HL-induced quorum sensing activation at 10 uM relative to untreated control. The method in brief:
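P. aeruginosa PAO1 MW1 colony grown overnight at 30 °C in LB with MOPS at pH 7 plus carbenicillin (300 µg/mL). Diluted 1:10 and shaken at 37 °C to OD 0.25–0.30. OdDHL added to the subculture at 1 μM final, then plated with test compound. Plates shaken at 37 °C for 8 h, then optical density and fluorescence read.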

With `O=C(Cc1ccc(Br)cc1)NC1CCCC1`, the Activity in test [1], in test [3] and in test [5] was 0% each time. In addition, the inhibition in test [2] came out at 11%; in test [4], 35%.
As for `CCOC(=O)CNC(=O)CCc1cccc(I)c1`, the Activity in test [1], in test [3] and in test [5] was 0% each time. Besides, the results for the inhibition in test [2] and in test [4] were 38% and 89%, respectively.
Take `CCOC(=O)CNC(=O)Cc1ccccc1`: the Activity in test [1], in test [3] and in test [5] was 0% each time. Moreover, the inhibition in test [2] is 38%; in test [6], -10%; in test [4], 15%.
As to `CCOC(=O)CNC(=O)CCc1ccc(Cl)cc1`, the Activity in test [1], in test [3] and in test [5] was 0% throughout. The inhibition was 38% in test [2], -5% in test [6] and 14% in test [4].
In the case of `CCOC(=O)CNC(=O)Cc1ccc(Br)cc1`, the Activity in test [1], in test [3] and in test [5] was 0% throughout. In addition, the inhibition in test [2] is 33%; in test [4] it was 14%.
On to `O=C(Cc1ccccc1)NC1CCCC1`, for which the Activity in test [1], in test [3] and in test [5] was 0% throughout. In addition, the figures for the inhibition in test [2], in test [6] and in test [4] were 11%, 1% and 19%, respectively.
On to `CCCCCCCCCC(=O)Nc1ccccc1`, for which the Activity in test [1] was determined as 3%; in test [3], 0%; in test [5], 7%. The inhibition in test [2] worked out at 20%; in test [6] it was 5%; in test [4], 2%.
Regarding `CCOC(=O)CNC(=O)Cc1cccc([N+](=O)[O-])c1`, the Activity came to 93% in test [1], 0% in test [3] and 0% in test [5]. Besides, the figures for the inhibition in test [2] and in test [4] were 41% and 19%, respectively.
With `COc1ccc(CC(=O)NC2CCCC2)cc1`, the Activity stood at 6% in test [1], 0% in test [3] and 3% in test [5]. Moreover, the values for the inhibition in test [2], in test [6] and in test [4] were 24%, -1% and 18%, respectively.
Regarding `O=C(CCCc1c[nH]c2ccccc12)NC1CCCC1`, the Activity in test [1] was determined as 0%; in test [3], 2%; in test [5], 4%. The inhibition in test [2] is 20%; in test [6] it was -10%; in test [4] it was 25%.
`CCOC(=O)CNC(=O)Cc1ccc(SC(F)(F)F)cc1`: the Activity in test [1], in test [3] and in test [5] was 0% each time. Further, the inhibition in test [2] turned out to be 33%; in test [4], 43%.
Take `O=C(Cc1ccc(Br)cc1)Nc1ccccc1`: the Activity in test [1] worked out at 3%; in test [3] it was 0%; in test [5], 0%. Besides, the inhibition amounted to 20% in test [2], 12% in test [6] and 1% in test [4].
Consider `O=C(Cc1cccc([N+](=O)[O-])c1)Nc1ccccc1`, for which the Activity is 0% in test [1], 1% in test [3] and 0% in test [5]. For the same compound, the inhibition in test [2] worked out at 12%; in test [6] it was 0%; in test [4] it was 0%.
`O=C(Cc1ccc(-c2ccccc2)cc1)NC1CCCC1`: the results for the Activity in test [1], in test [3] and in test [5] were 0%, 1% and 5%, respectively. For the same compound, the inhibition in test [2] is 4%; in test [4], 17%.
Consider `CCOC(=O)CNC(=O)CCc1ccc(OC)cc1`, for which the Activity in test [1], in test [3] and in test [5] was 0% in each case. In addition, the figures for the inhibition in test [2], in test [6] and in test [4] were 36%, -6% and 40%, respectively.
